Test results taken from ChEMBL document CHEMBL1828627, “High-throughput-screening-based identification and structure-activity relationship characterization defined (S)-2-(1-aminoisobutyl)-1-(3-chlorobenzyl)benzimidazole as a highly antimycotic agent nontoxic to cell lines” (J Med Chem, 2011).
Converted amounts (≈) assume the structure as drawn. The source made the active and inactive calls.

Key:
Candida albicans [1] = assay: Antifungal activity against Candida albicans AN 1994 by broth dilution method; type: functional
Summary of the method: (§1)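 MICs by broth microdilution following CLSI M27-A3 for yeasts, with fluconazole as the reference antifungal. Panel covered type strains and clinical isolates of Candida spp. (21 strains). Reference control strains: C. albicans DSMZ 11949, C. glabrata ATCC 90030, C. parapsilosis 22019 and 90018, Issatchenkia orientalis ATCC 6258. MIC in μg/mL; averages given as geometric means.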

Candida albicans [2] = assay: Antifungal activity against Candida albicans AN 1699 by broth dilution method; type: functional; summary of the method: as §1
Candida albicans [3] = assay: Antifungal activity against Candida albicans DSMZ 11949 by broth dilution method; type: functional; summary of the method: as §1
Candida parapsilosis [4] = assay: Antifungal activity against Candida parapsilosis AV 7675 by broth dilution method; type: functional; conditions: Lodderomyces parapsilosis; summary of the method: as §1
Candida parapsilosis [5] = assay: Antifungal activity against Candida parapsilosis 22019 by broth dilution method; type: functional; conditions: Lodderomyces parapsilosis; summary of the method: as §1
Candida albicans [6] = assay: Antifungal activity against Candida albicans CA21 by broth dilution method; type: functional; summary of the method: as §1
Candida albicans [7] = assay: Antifungal activity against Candida albicans SC5314 infected in HeLa cells at 20 uM after 5 days by fluorescein diacetate assay; type: functional, organism-based
Summary of the method: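 Primary HTS: HeLa cells co-incubated with C. albicans plus a single compound at ~20 μM for 5 days. Viability checked microscopically at 18 h and quantified at day 5 by fluorescein diacetate fluorescence. Wells also scanned visually for yeast growth. Hit criterion: >40% signal relative to the uninfected untreated HeLa (~100%) and infected untreated HeLa (~0%) controls.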

Candida albicans [8] = assay: Antifungal activity against Candida albicans AM2001/2007 by broth dilution method; type: functional; summary of the method: as §1
Nakaseomyces glabratus [9] = assay: Antifungal activity against Candida glabrata AN 8626 by broth dilution method; type: functional; summary of the method: as §1
Pichia kudriavzevii = assay: Antifungal activity against Issatchenkia orientalis ATCC 6258 by broth dilution method; type: functional; summary of the method: as §1
Candida albicans [10] = assay: Antifungal activity against Candida albicans Jg 32570 by broth dilution method; type: functional; summary of the method: as §1
Candida albicans [11] = assay: Antifungal activity against Candida albicans SCS 71865 L by broth dilution method; type: functional; summary of the method: as §1
Candida tropicalis = assay: Antifungal activity against Candida tropicalis AN 1946 by broth dilution method; type: functional; summary of the method: as §1
[12] = Cytotoxicity against human HeLa cells assessed as cell viability after 5 days by fluorescein diacetate assay; type: cell-based
[13] = Selectivity index of CC50 for human HeLa cells to IC50 for Candida albicans SC5314 infected in HeLa cells
Summary of the method: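 Selectivity index calculated as CC50/IC50. CC50 is the half-maximal cytotoxic concentration in HeLa cells; IC50 is the half-maximal antimycotic concentration in the C. albicans–infected HeLa assay. Both come from 5-day fluorescein diacetate viability readouts.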

Candida albicans [14] = assay: Antifungal activity against Candida albicans CA20 by broth dilution method; type: functional; summary of the method: as §1
Candida albicans [15] = assay: Antifungal activity against Candida albicans AN 562 by broth dilution method; type: functional; summary of the method: as §1
Candida parapsilosis [16] = assay: Antifungal activity against Candida parapsilosis AN 5485 by broth dilution method; type: functional; conditions: Lodderomyces parapsilosis; summary of the method: as §1
Candida albicans [17] = assay: Antifungal activity against Candida albicans AN 3156 by broth dilution method; type: functional; summary of the method: as §1
Candida albicans [18] = assay: Antifungal activity against Candida albicans VB 1723 by broth dilution method; type: functional; summary of the method: as §1
Nakaseomyces glabratus [19] = assay: Antifungal activity against Candida glabrata ATCC 90030 by broth dilution method; type: functional; summary of the method: as §1
Candida albicans [20] = assay: Antifungal activity against Candida albicans MY 2902/2008 by broth dilution method; type: functional; summary of the method: as §1
Nakaseomyces glabratus [21] = assay: Antifungal activity against Candida glabrata CG 7 by broth dilution method; type: functional; summary of the method: as §1
Candida albicans [22] = assay: Antifungal activity against Candida albicans SC5314 infected in HeLa cells after 5 days by fluorescein diacetate assay; type: functional, organism-based; conditions: Candida albicans, SC5314, HeLa, 120 h; read-out: IC50
Summary of the method: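 HeLa cells co-incubated with C. albicans and compound for 5 days. Dose–response from resynthesized compounds. Host-cell viability checked microscopically at 18 h, then quantified at day 5 by fluorescein diacetate conversion to a fluorophore by live cells. Wells also inspected visually for yeast growth. Controls: untreated uninfected HeLa (~100%) and untreated infected HeLa (~0%). IC50 derived from infected cells; CC50 as half-maximal cytotoxic concentration.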

Candida parapsilosis [23] = assay: Antifungal activity against Candida parapsilosis 90018 by broth dilution method; type: functional; conditions: Lodderomyces parapsilosis; summary of the method: as §1

Compound | MIC (Candida albicans [1]) [µg/mL] | MIC (Candida albicans [2]) [µg/mL] | MIC (Candida albicans [3]) [µg/mL] | MIC (Candida parapsilosis [4]) [µg/mL] | MIC (Candida parapsilosis [5]) [µg/mL] | MIC (Candida albicans [6]) [µg/mL] | inhibition (Candida albicans [7]) | MIC (Candida albicans [8]) [µg/mL] | MIC (Nakaseomyces glabratus [9]) [µg/mL] | MIC (Pichia kudriavzevii) [µg/mL] | MIC (Candida albicans [10]) [µg/mL] | MIC (Candida albicans [11]) [µg/mL] | MIC (Candida tropicalis) [µg/mL] | CC50 at 120 h [12] [µM] | Ratio CC50/IC50 [13] | MIC (Candida albicans [14]) [µg/mL] | MIC (Candida albicans [15]) [µg/mL] | MIC (Candida parapsilosis [16]) [µg/mL] | MIC (Candida albicans [17]) [µg/mL] | MIC (Candida albicans [18]) [µg/mL] | also measured
Cc1cccc(Cn2c([C@@H](N)C(C)C)nc3ccccc32)c1 | 32 (≈ 109 µM) | 64 (≈ 218 µM) | 16 (≈ 54.5 µM) | 128 (≈ 436 µM) | 1 (≈ 3.41 µM) | 0.5 (≈ 1.7 µM) | inactive | 16 (≈ 54.5 µM) | 0.125 (≈ 0.426 µM) | 1 (≈ 3.41 µM) | 128 (≈ 436 µM) | 32 (≈ 109 µM) | 8 (≈ 27.3 µM) | 10.6 | 3.2 | 0.125 (≈ 0.426 µM) | 32 (≈ 109 µM) | 2 (≈ 6.82 µM) | 32 (≈ 109 µM) | 32 (≈ 109 µM) | MIC (Nakaseomyces glabratus [19]): 0.25 µg/mL (≈ 0.852 µM); MIC (Candida albicans [20]): 32 µg/mL (≈ 109 µM); MIC (Nakaseomyces glabratus [21]): 32 µg/mL (≈ 109 µM); IC50 (Candida albicans [22]): 3.3 µM; MIC (Candida parapsilosis [23]): 1 µg/mL (≈ 3.41 µM)
CC(C)[C@H](N)c1nc2ccccc2n1Cc1cccc(F)c1 | 2 (≈ 6.73 µM) | 16 (≈ 53.8 µM) | 16 (≈ 53.8 µM) | 128 (≈ 430 µM) | 16 (≈ 53.8 µM) | 0.125 (≈ 0.42 µM) | inactive | 4 (≈ 13.5 µM) | 16 (≈ 53.8 µM) | 16 (≈ 53.8 µM) | 128 (≈ 430 µM) | 16 (≈ 53.8 µM) | 32 (≈ 108 µM) | 20.6 | 9.4 | 0.125 (≈ 0.42 µM) | 16 (≈ 53.8 µM) | 16 (≈ 53.8 µM) | 16 (≈ 53.8 µM) | 4 (≈ 13.5 µM) | MIC (Nakaseomyces glabratus [19]): 8 µg/mL (≈ 26.9 µM); MIC (Candida albicans [20]): 16 µg/mL (≈ 53.8 µM); MIC (Nakaseomyces glabratus [21]): 64 µg/mL (≈ 215 µM); IC50 (Candida albicans [22]): 2.2 µM; MIC (Candida parapsilosis [23]): 16 µg/mL (≈ 53.8 µM)
C[C@H](N)c1nc2ccccc2n1Cc1cccc(Cl)c1 | 16 (≈ 56 µM) | 16 (≈ 56 µM) | 4 (≈ 14 µM) | 128 (≈ 448 µM) | 4 (≈ 14 µM) | 0.125 (≈ 0.437 µM) | inactive | 8 (≈ 28 µM) | 4 (≈ 14 µM) | 4 (≈ 14 µM) | 128 (≈ 448 µM) | 8 (≈ 28 µM) | 8 (≈ 28 µM) | 19.3 | 2.5 | 0.125 (≈ 0.437 µM) | 16 (≈ 56 µM) | 8 (≈ 28 µM) | 16 (≈ 56 µM) | 1 (≈ 3.5 µM) | MIC (Nakaseomyces glabratus [19]): 8 µg/mL (≈ 28 µM); MIC (Candida albicans [20]): 0.5 µg/mL (≈ 1.75 µM); MIC (Nakaseomyces glabratus [21]): 8 µg/mL (≈ 28 µM); IC50 (Candida albicans [22]): 7.8 µM; MIC (Candida parapsilosis [23]): 4 µg/mL (≈ 14 µM)
